Source: the M2OR odorant receptor database

Experiments:
Settings in all cases: stereoisomer not certain
[1] = target: T1, UniProt Q8VGC6
T1 sequence (whole entry): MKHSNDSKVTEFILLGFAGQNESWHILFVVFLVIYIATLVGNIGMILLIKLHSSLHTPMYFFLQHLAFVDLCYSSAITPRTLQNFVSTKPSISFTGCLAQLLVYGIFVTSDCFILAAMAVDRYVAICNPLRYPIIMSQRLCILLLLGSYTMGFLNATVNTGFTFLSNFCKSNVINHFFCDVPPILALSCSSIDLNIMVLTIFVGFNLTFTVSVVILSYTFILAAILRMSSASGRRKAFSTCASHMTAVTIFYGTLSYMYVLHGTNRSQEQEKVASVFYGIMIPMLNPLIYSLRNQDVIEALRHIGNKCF
How it was run: (§1)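 Transient luciferase assays in mammalian cell lines were common, though methods varied by source. The values come from published papers and their supplementary material, with extra details from the original authors when needed. Responsive refers to a measured signal the original authors judged statistically different from baseline, and non-responsive (inactive) to the remainder.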

[2] = target: T2, UniProt Q8VGD7
T2 sequence (whole entry): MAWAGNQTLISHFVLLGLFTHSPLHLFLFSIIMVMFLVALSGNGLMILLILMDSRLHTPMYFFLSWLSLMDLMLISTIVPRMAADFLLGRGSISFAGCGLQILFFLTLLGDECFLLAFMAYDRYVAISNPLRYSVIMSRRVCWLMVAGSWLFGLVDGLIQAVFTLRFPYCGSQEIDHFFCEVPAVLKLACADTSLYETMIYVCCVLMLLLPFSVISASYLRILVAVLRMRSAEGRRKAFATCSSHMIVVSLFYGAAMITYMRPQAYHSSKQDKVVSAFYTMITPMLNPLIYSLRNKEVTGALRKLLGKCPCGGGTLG
How it was run: as §1

[3] = target: T3, UniProt Q8VGH1
T3 sequence (whole entry): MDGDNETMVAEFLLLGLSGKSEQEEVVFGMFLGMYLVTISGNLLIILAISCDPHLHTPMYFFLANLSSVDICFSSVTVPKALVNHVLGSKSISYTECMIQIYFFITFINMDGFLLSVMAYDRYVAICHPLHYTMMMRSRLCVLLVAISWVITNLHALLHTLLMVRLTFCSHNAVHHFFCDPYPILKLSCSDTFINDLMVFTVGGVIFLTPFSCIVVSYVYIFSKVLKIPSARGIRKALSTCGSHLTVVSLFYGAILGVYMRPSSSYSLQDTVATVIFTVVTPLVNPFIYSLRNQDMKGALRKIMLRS
How it was run: as §1

[4] = target: T4, UniProt Q8VGJ1
T4 sequence (whole entry): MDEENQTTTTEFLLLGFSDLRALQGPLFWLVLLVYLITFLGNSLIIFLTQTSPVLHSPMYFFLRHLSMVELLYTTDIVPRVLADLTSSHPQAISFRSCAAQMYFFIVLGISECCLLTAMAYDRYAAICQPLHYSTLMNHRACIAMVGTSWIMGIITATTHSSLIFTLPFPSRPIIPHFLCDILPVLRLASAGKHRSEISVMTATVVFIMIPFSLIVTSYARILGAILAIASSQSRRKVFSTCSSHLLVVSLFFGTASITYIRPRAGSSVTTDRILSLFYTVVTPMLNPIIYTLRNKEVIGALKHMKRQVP
How it was run: as §1

[5] = target: T5, UniProt Q8VGJ3
T5 sequence (whole entry): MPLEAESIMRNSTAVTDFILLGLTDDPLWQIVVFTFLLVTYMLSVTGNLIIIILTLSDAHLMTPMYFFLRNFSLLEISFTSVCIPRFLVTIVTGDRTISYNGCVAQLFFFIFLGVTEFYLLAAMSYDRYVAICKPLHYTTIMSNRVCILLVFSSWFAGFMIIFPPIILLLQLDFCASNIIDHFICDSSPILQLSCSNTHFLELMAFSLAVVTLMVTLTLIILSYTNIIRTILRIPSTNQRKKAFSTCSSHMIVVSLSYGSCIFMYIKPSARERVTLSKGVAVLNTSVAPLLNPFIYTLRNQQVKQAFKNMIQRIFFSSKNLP
How it was run: as §1

[6] = target: T6, UniProt Q8VGJ5
T6 sequence (whole entry): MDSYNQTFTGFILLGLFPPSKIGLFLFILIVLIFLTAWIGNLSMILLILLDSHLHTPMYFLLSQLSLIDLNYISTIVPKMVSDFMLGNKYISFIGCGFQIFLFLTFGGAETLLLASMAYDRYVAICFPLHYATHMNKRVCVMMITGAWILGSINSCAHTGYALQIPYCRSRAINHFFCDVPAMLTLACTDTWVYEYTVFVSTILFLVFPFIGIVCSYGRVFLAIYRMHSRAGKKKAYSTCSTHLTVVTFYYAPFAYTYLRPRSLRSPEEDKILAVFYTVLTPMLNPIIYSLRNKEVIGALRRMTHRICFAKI
How it was run: as §1

[7] = target: T7, UniProt Q8VGL0
T7 sequence (whole entry): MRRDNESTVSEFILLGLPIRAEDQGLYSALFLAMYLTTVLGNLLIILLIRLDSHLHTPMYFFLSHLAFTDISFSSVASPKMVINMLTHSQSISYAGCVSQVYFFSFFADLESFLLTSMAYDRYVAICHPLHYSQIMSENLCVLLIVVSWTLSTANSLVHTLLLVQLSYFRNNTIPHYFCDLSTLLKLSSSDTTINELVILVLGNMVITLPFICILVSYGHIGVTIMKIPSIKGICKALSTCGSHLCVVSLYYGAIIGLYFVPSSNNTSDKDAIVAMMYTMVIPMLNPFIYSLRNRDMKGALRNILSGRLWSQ
How it was run: as §1

[8] = target: T8, UniProt Q8VGL7
T8 sequence (whole entry): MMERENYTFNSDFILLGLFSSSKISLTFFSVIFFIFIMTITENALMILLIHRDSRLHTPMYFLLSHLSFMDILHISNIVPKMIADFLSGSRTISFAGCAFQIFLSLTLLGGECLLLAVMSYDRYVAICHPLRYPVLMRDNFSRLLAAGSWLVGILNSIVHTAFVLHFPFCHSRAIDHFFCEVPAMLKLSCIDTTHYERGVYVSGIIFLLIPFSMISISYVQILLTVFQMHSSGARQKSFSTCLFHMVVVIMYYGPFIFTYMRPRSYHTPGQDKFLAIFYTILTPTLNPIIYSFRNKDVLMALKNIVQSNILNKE
How it was run: as §1

[9] = target: T9, UniProt Q8VGM2
T9 sequence (whole entry): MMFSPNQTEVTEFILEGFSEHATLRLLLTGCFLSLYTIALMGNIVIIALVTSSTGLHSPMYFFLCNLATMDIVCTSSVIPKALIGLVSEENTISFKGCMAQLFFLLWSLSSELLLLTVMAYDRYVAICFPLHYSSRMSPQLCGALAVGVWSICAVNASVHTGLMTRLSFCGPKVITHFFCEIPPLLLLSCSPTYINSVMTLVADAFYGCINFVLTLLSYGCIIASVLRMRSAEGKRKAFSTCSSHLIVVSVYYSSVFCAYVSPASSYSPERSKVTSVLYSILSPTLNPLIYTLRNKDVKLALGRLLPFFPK
How it was run: as §1

[10] = target: T10, UniProt Q8VGP6
T10 sequence (whole entry): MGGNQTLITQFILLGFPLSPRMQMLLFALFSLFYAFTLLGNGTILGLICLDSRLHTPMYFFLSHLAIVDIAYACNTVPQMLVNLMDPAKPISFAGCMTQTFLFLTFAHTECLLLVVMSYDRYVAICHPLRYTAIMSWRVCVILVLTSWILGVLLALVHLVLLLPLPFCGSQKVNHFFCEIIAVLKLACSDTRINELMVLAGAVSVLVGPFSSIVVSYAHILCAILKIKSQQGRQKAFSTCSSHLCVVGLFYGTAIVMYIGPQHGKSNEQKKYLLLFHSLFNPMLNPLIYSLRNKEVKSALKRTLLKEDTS
How it was run: as §1

[11] = target: T11, UniProt Q8VGQ3
T11 sequence (whole entry): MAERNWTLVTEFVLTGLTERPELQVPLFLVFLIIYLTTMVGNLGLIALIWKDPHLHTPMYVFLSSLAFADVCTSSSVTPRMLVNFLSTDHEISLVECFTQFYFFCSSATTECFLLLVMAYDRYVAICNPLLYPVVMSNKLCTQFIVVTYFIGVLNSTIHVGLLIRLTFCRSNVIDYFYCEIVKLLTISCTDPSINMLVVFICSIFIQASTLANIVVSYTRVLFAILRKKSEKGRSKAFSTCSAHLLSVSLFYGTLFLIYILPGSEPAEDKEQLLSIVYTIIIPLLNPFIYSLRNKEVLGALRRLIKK
How it was run: as §1

[12] = target: T12, UniProt Q8VGT4
T12 sequence (whole entry): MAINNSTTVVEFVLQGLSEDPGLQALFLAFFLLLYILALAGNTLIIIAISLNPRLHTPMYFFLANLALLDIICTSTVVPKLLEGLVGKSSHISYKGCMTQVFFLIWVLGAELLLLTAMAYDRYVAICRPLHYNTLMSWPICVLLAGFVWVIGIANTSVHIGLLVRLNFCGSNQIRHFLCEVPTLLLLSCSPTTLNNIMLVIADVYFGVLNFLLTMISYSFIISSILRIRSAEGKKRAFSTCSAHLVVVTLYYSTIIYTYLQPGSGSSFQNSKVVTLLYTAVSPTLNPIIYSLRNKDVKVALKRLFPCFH
How it was run: as §1

[13] = target: T13, UniProt Q8VGU3
T13 sequence (whole entry): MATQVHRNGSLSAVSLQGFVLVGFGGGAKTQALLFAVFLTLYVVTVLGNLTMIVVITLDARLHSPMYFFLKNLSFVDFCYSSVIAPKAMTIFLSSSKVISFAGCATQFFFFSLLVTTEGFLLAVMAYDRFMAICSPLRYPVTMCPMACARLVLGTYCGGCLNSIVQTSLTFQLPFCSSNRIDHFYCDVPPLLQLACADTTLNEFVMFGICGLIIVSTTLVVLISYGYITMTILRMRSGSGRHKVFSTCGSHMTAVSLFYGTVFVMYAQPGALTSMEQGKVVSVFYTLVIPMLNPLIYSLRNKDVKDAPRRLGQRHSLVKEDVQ
How it was run: as §1

[14] = target: T14, UniProt Q8VGV1
T14 sequence (whole entry): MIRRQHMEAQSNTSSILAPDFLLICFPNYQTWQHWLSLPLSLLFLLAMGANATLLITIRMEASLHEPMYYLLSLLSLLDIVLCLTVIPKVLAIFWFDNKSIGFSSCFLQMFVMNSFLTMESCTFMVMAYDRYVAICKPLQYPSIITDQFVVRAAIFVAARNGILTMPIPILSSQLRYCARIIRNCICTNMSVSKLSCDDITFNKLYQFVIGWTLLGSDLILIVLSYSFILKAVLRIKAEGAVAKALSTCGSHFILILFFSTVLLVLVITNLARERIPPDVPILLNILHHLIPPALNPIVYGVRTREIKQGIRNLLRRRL
How it was run: as §1

[15] = target: T15, UniProt Q8VGV7
T15 sequence (whole entry): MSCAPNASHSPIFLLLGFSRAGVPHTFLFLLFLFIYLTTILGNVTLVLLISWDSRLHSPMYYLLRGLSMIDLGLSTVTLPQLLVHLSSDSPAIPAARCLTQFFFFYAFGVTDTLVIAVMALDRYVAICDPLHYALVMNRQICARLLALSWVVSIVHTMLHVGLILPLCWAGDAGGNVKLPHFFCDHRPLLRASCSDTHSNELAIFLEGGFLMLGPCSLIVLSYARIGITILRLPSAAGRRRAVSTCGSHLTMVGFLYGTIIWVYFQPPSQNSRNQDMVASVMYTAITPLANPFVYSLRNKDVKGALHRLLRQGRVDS
How it was run: as §1

[16] = target: T16, UniProt Q8VGX3
T16 sequence (whole entry): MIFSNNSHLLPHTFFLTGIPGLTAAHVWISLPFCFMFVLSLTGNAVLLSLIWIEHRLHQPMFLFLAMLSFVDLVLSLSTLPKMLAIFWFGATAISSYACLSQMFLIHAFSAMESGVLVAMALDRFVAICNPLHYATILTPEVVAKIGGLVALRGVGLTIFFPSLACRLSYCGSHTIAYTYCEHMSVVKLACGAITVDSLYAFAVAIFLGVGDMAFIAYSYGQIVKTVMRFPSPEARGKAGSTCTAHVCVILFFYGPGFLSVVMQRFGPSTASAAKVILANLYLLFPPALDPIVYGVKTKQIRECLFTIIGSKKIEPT
How it was run: as §1

[17] = target: T17, UniProt Q8VGX5
T17 sequence (whole entry): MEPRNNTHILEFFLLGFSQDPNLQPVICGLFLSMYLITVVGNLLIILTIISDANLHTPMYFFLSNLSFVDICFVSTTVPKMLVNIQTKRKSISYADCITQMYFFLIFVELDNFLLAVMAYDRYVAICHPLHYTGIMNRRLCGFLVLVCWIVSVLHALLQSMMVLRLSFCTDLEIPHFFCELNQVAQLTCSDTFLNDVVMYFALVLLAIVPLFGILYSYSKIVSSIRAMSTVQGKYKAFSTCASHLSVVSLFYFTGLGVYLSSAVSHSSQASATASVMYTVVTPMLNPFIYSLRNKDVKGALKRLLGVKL
How it was run: as §1

[18] = target: T18, UniProt Q8VGW5
T18 sequence (whole entry): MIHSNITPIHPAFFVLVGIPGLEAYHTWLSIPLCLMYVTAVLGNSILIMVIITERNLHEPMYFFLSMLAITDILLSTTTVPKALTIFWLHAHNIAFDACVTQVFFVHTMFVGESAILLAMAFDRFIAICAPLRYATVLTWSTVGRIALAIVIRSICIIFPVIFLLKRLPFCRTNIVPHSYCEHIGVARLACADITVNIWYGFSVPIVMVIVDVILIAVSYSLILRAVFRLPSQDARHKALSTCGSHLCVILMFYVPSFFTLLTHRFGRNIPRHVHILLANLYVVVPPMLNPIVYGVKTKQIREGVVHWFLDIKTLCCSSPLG
How it was run: as §1

Measured: odorant receptor agonist call;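 note: active if original authors judged signal statistically different from baseline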

CCC(=O)C(=O)CC
inactive: [1] | [2] | [3] | [4] | [5] | [6] | [7] | [8] | [9] | [10] | [11] | [12] | [13] | [14] | [15] | [16] | [17]

CCCCC=O
active: [18]
inactive: [1] | [5] | [7] | [13] | [15] | [16] | [17]

CCc1occc(=O)c1O
inactive: [1] | [5] | [7] | [13] | [15] | [16]
active: [17]

CCC(C(=O)O)c1ccccc1 (configuration not stated)
inactive: [1] | [2] | [3] | [4] | [6] | [7] | [8] | [9] | [10] | [11] | [12] | [14] | [17]

CCCCCC1=C(C)CCC1=O
inactive: [1] | [2] | [3] | [4] | [5] | [7] | [9] | [10] | [11] | [12] | [13] | [14] | [15] | [16]
active: [6] | [8] | [17]
